Results on 18 compounds are retold here after ChEMBL document CHEMBL4725451, “Discovery of Tricyclic Xanthines as Agonists of the Cannabinoid-Activated Orphan G-Protein-Coupled Receptor GPR18” (ACS Med Chem Lett, 2020).

Experiment [1] addresses T1, N-arachidonyl glycine receptor (Homo sapiens, UniProt Q14330).
T1 sequence (Q14330 whole entry): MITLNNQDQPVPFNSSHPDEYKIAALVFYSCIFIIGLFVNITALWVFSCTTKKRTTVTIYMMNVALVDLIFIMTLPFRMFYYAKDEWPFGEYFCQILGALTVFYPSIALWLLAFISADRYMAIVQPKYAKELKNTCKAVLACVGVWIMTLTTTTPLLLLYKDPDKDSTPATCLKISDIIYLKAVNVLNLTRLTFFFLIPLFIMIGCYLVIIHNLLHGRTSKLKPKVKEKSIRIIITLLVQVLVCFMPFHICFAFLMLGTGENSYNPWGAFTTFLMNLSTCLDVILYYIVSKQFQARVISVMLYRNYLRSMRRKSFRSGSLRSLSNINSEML
Briefly: Agonist activity at Prolink1-tagged human GPR18 receptor expressed in CHO cells assessed as induction of beta-arrestin recruitment after 90 mins by beta-galactosidase based topcount luminescence analysis. The format is cell-based.

In experiment [2] the target is T2, G-protein coupled receptor 55 (Homo sapiens, UniProt Q9Y2T6). As to the kind of experiment: Antagonist activity at Prolink1-tagged human GPR55 receptor expressed in CHO cells assessed as inhibition of lysophosphatidylinositol-induced beta arrestin recruitment after 90 mins by beta-galactosidase based topcount luminescence analysis. It is filed as functional, cell-based. Background: Arrestin recruitment assays detect the binding of arrestin to an activated receptor.

Experiment [3] concerns the target T2, G-protein coupled receptor 55. As to the kind of experiment: Agonist activity at Prolink1-tagged human GPR55 receptor expressed in CHO cells assessed as induction of beta-arrestin recruitment at 10 uM after 90 mins by beta-galactosidase based topcount luminescence analysis relative to control. It is filed as cell-based. The essentials: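 CHO cells stably expressing GPR55, β2-arrestin recruitment detected by enzyme complementation and luminescence. Compounds tested at 10 μM; effect normalized to signal from 1 μM LPI.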

Experiment [4] concerns the target T3, N-arachidonyl glycine receptor (Homo sapiens) (UniProt Q14330).
T3 sequence (whole entry): T1 sequence (Q14330 whole entry)
Briefly: Agonist activity at Prolink1-tagged human GPR18 receptor expressed in CHO cells assessed as induction of beta-arrestin recruitment at 10 uM after 90 mins by beta-galactosidase based topcount luminescence analysis relative to control. The format is cell-based. The essentials:
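CHO cells stably expressing human GPR18, β-arrestin enzyme-complementation assay with luminescence read-out. Test compound at 10 μM single concentration; signal normalized to that of 10 μM Δ9-THC.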

Experiment [5] deals with T1, N-arachidonyl glycine receptor. Briefly: Antagonist activity at Prolink1-tagged human GPR18 receptor expressed in CHO cells assessed as inhibition of THC-induced beta arrestin recruitment after 90 mins by beta-galactosidase based topcount luminescence analysis. The format is functional, cell-based.
The target in experiment [6] is T2, G-protein coupled receptor 55. Briefly: Agonist activity at Prolink1-tagged human GPR55 receptor expressed in CHO cells assessed as induction of beta-arrestin recruitment after 90 mins by beta-galactosidase based topcount luminescence analysis. It is filed as cell-based.
For experiment [7] the target is unchanged. Briefly: Antagonist activity at Prolink1-tagged human GPR55 receptor expressed in CHO cells assessed as inhibition of lysophosphatidylinositol-induced beta arrestin recruitment at 10 uM after 90 mins by beta-galactosidase based topcount luminescence analysis relative to control. The format is functional, cell-based. The essentials: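 GPR55-expressing CHO cells, β-arrestin complementation luminescence. Percent inhibition by test compound at 10 μM of the response to 1 μM LPI.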

The target in experiment [8] is T3, N-arachidonyl glycine receptor (Homo sapiens). As to the kind of experiment: Agonist activity at Prolink1-tagged human GPR18 receptor expressed in CHO cells assessed as induction of beta-arrestin recruitment after 90 mins in presence of 10 uM THC by beta-galactosidase based topcount luminescence analysis relative to control. It is filed as cell-based. The essentials:
(§1)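 β-Arrestin recruitment in CHO cells expressing human GPR18. Agonist concentration–response curves recorded in the presence of fixed Δ9-THC (3 μM or 10 μM). Means of three independent experiments, each in duplicate.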

The target in experiment [9] is Cannabinoid receptor 2 (Homo sapiens) (UniProt P34972). Briefly: Displacement of [3H]CP55,940 from human CB2 receptor expressed in CHO cell membranes after 2 hrs by liquid scintillation analysis. The essentials:
(§2)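 CB receptor radioligand binding: test compound at 10 μM single concentration, scored for displacement of a CB-specific radioligand and for any increase in bound radioligand.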
A general note: Displacement assays read how much labelled ligand stays bound in the presence of the test substance.

The target in experiment [10] is T3, N-arachidonyl glycine receptor (Homo sapiens). Briefly: Agonist activity at Prolink1-tagged human GPR18 receptor expressed in CHO cells assessed as increase in beta-arrestin recruitment at 1 uM in presence of THC at lower concentrations after 90 mins by beta-galactosidase based topcount luminescence analysis. The settings on record: filed as agonist. The format is cell-based. The essentials:
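GPR18-CHO β-arrestin recruitment assay. Fixed agonist at 1 μM combined with a THC concentration–response series. Means of three independent experiments in duplicate.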

Experiment [11] addresses Cannabinoid receptor 1 (Homo sapiens) (UniProt P21554). As to the kind of experiment: Displacement of [3H]CP55,940 from human CB1 receptor expressed in CHO cell membranes after 2 hrs by liquid scintillation analysis. The essentials: as §2
Experiment [12] concerns the target T3, N-arachidonyl glycine receptor (Homo sapiens). As to the kind of experiment: Agonist activity at Prolink1-tagged human GPR18 receptor expressed in CHO cells assessed as induction of beta-arrestin recruitment after 90 mins in presence of 3 uM THC by beta-galactosidase based topcount luminescence analysis. It is filed as cell-based. The essentials:
as §1

Experiment [13] has the same target. Briefly: Agonist activity at Prolink1-tagged human GPR18 receptor expressed in CHO cells assessed as effect on induction of beta-arrestin recruitment after 90 mins in presence of 3 to 20 uM […] antagonist 2-(3-(6-(4-chlorophenoxy)hexyloxy)benzylidene)-6,7-dihydro-2H-imidazo[2,1-b][1,3]thiazin-3(5H)-one by beta-galactosidase based topcount luminescence analysis. The format is cell-based. As to conditions: filed as agonist.

For experiment [14] the target is unchanged. As to the kind of experiment: Agonist activity at Prolink1-tagged human GPR18 receptor expressed in CHO cells assessed as induction of beta-arrestin recruitment by measuring maximum inhibition of 2-(3-(6-(4-chlorophenoxy)hexyloxy)benzylidene)-6,7-dihydro-2H-imidazo[2,1-b][1,3]thiazin-3(5H)-one at 1 uM after 90 mins by beta-galactosidase based topcount luminescence analysis. It is filed as cell-based. The settings on record: filed as agonist. The essentials: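 Human GPR18 stably expressed in CHO cells, β-arrestin enzyme complementation. Antagonist concentration-inhibition curves run against a fixed 1 μM agonist stimulus. IC50 and maximal inhibition derived from curves; means of three independent experiments, each in duplicate.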

The source made the active and inactive calls. The rule behind the calls is not given here.

T2 sequence (Q9Y2T6 whole entry): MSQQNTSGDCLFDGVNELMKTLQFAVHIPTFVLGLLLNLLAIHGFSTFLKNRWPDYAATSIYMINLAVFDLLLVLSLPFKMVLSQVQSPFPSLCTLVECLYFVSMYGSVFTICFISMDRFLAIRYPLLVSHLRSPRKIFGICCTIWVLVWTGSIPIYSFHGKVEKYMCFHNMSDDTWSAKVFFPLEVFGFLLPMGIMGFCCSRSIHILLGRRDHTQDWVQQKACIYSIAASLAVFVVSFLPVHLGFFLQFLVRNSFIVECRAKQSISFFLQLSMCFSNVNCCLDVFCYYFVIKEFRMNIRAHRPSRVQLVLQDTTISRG
Sequence of Cannabinoid receptor 2 (Homo sapiens) (P34972 whole entry): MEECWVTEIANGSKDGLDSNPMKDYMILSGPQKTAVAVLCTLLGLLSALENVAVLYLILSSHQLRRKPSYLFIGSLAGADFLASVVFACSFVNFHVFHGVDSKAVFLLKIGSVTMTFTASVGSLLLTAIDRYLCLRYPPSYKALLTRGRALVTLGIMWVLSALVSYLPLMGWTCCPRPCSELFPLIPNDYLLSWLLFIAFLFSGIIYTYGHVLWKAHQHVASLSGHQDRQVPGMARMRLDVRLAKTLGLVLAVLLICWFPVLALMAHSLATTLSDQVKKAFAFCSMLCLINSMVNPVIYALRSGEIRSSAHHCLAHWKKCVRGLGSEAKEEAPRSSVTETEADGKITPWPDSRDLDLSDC
Sequence of Cannabinoid receptor 1 (Homo sapiens) (P21554 whole entry): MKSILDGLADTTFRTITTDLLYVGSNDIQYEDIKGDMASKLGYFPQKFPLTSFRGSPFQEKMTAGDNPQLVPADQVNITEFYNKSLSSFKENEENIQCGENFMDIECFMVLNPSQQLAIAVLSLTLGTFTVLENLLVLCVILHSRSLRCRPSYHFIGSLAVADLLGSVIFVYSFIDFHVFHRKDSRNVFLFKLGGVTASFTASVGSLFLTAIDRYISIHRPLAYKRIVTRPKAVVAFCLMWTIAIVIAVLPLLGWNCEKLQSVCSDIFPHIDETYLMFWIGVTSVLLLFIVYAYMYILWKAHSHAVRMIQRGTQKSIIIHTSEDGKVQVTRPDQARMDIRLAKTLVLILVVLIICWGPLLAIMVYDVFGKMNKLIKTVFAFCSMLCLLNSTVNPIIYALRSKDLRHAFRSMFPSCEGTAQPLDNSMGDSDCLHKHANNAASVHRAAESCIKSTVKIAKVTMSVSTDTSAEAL

For the compound `CCN(CC)CCN1CCCn2c1nc1c2c(=O)n(C)c(=O)n1C`, the EC50 in [1] and in [6] was greater than 10 µM in each case. For the same compound, the concentration for half-maximal inhibition (IC50) in experiment [2] and in [5] was greater than 10 µM throughout. Moreover, the Activity in [3] was determined as 4%; in [4], 39%. In [7], the inhibition is -3%.

With `CCCCC/C=C\C/C=C\C/C=C\C/C=C\CCCC(=O)NCC(=O)O` [ARACHIDONOYL GLYCINE], the EC50 in experiment [1] was greater than 10 µM. For the same compound, in [5], the IC50 is greater than 10 µM.

For the compound `CCN1CCCn2c1nc1c2c(=O)n(C)c(=O)n1C`, the half-maximal effective concentration (EC50) in [1] and in experiment [6] was greater than 10 µM throughout. Further, the IC50 in experiment [2] and in experiment [5] was greater than 10 µM throughout. The Activity in experiment [3] was -16%; in [4] it was 2%. In experiment [7], the inhibition was 17%.

Consider `Cn1c(=O)c2c(nc3n2CCCN3Cc2ccc(Cl)cc2)n(C)c1=O`, for which the EC50 in [1] and in experiment [6] was greater than 10 µM in each case. Moreover, the IC50 in experiment [2] and in experiment [5] was greater than 10 µM in each case. Further, the Activity was -9% in experiment [3] and 6% in experiment [4]. For the same compound, the inhibition in experiment [7] was found to be 1%.

As for `CCCCCN1CCCn2c1nc1c2c(=O)n(C)c(=O)n1C`, the EC50 in experiment [1] and in experiment [6] was greater than 10 µM throughout. Further, the IC50 in experiment [2] and in [5] was greater than 10 µM throughout. In addition, the Activity in experiment [3] was 10%; in experiment [4], -1%.

Take `CCCn1c(=O)c2c(nc3n2CCCN3CCc2c[nH]c3ccccc23)n(CCC)c1=O`: the EC50 in [1] and in [6] was greater than 10 µM throughout. Moreover, the IC50 in experiment [2] and in experiment [5] was greater than 10 µM in each case. For the same compound, the Activity in experiment [4] was -12%. The inhibition in experiment [7] was -4%.

Take `CCCCCc1cc(O)c2c(c1)OC(C)(C)[C@@H]1CCC(C)=C[C@@H]21` [DRONABINOL]: the Activity in [3] was -4%. Further, the EC50 in [6] was greater than 10 µM.

As for `C=C(C)[C@@H]1CCC(C)=C[C@H]1c1c(O)cc(O)cc1CCCCC`, the EC50 in [1] and in experiment [6] was greater than 10 µM in each case. Further, the IC50 in experiment [2] and in experiment [5] was greater than 10 µM each time. In addition, the Activity in experiment [3] stood at 7%. Besides, the inhibition in [7] turned out to be 33%.

`Cn1c(=O)c2c(nc3n2CCN3CCc2c[nH]c3ccccc23)n(C)c1=O`: the IC50 in [2] was greater than 10 µM. For the same compound, in experiment [6], the EC50 was greater than 10 µM.

Take `Cn1c(=O)c2c(nc3n2CCCN3CCc2ccccc2)n(C)c1=O`: the EC50 in experiment [1] and in [6] was greater than 10 µM in each case. Moreover, the IC50 in experiment [2] and in [5] was greater than 10 µM throughout. In addition, the values for the Activity in [3] and in [4] were 16% and 2%, respectively. In addition, in experiment [7], the inhibition was -10%.

As to `CCCCN1CCCn2c1nc1c2c(=O)n(C)c(=O)n1C`, the EC50 in experiment [1] and in experiment [6] was greater than 10 µM in each case. Moreover, the IC50 in experiment [2] and in experiment [5] was greater than 10 µM throughout. The values for the Activity in [3] and in experiment [4] were -4% and 26%, respectively. Also, the inhibition in [7] was 34%.

For `Cn1c(=O)c2c(nc3n2CCCN3CCc2ccc(Cl)cc2)n(C)c1=O`, the EC50 in experiment [1] and in experiment [6] was greater than 10 µM each time. The IC50 in [2] and in [5] was greater than 10 µM each time. For the same compound, the Activity stood at 10% in experiment [3] and 14% in [4].

For the compound `COc1ccc(CCN2CCCn3c2nc2c3c(=O)n(C)c(=O)n2C)cc1`, the EC50 in experiment [1] and in experiment [6] was greater than 10 µM each time. The IC50 in experiment [2] and in [5] was greater than 10 µM each time. Further, the Activity was -6% in experiment [3] and -2% in experiment [4].

Consider `COc1ccc(CCN2CCCn3c2nc2c3c(=O)n(C)c(=O)n2C)cc1OC`, for which the EC50 in [1] and in experiment [6] was greater than 10 µM each time. Besides, the IC50 in [2] and in [5] was greater than 10 µM throughout. For the same compound, the Activity in [3] is 15%; in [4] it was -39%. Besides, in experiment [7], the inhibition is 32%.

As for `Cn1c(=O)c2c(nc3n2CCCN3CCc2c[nH]c3ccccc23)n(C)c1=O`, the inhibition entry in experiment [8] was “inactive”. Also, the result in experiment [9], in experiment [11] and in experiment [12] was inactive. Further, the EC50 in experiment [1] was 0.562 µM; in experiment [6], greater than 10 µM. In addition, the outcome in experiment [10] and in experiment [13] was Active. For the same compound, the IC50 in [2] is greater than 10 µM. In addition, in [3], the Activity is -5%. The inhibition in [14] is 65%; in experiment [7], 20%.

Consider `Cn1c(=O)c2c(nc3n2CCCCN3CCc2c[nH]c3ccccc23)n(C)c1=O`, for which, in experiment [2], the IC50 is greater than 10 µM. Besides, the EC50 in experiment [6] is greater than 10 µM.

In the case of `Cn1c(=O)c2c(nc3n2CCN3c2ccc(O)cc2)n(C)c1=O`, the EC50 in experiment [1] and in experiment [6] was greater than 10 µM in each case. Moreover, the IC50 in [2] and in [5] was greater than 10 µM in each case. In addition, the Activity in experiment [3] is 13%; in experiment [4] it was 22%.

As for `COCCN1CCCn2c1nc1c2c(=O)n(C)c(=O)n1C`, the EC50 in [1] and in experiment [6] was greater than 10 µM in each case. Also, the IC50 in experiment [2] and in experiment [5] was greater than 10 µM each time. Moreover, the Activity worked out at 18% in experiment [3] and 40% in experiment [4] (filed as agonist). The inhibition in experiment [7] was -4%.

The EC50 is the concentration at which the effect is half-maximal. One may read the IC50 as the concentration that inhibits the measured activity by half. As usually defined, the inhibition is the drop in the measured response relative to a control, in per cent.
